CaV13 FRET inh: Primary screen for inhibitors of IQ motif and Ca2+-dependent inactivation inhibitor domain binding in CACNA1D, Förster resonance energy transfer in living cells, … | inhibition, % at 12.3 µM | HEK cells, CFP/YFP FRET ICDI-IQ, plate reader, 10 min; percent FRET-ratio fall versus neutral wells | 0.098% of 340,000 active | AID 743397;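 active = mean replicate inhibition of at least 30% and at least 1% of replicates passing that level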
FAS-TE inh: inhibitors of human fatty acid synthase thioesterase domain | recombinant FAS-TE, OMFH fluorogenic substrate, fluorescence endpoint | AID 602261 | inhibition, % at 15 µM | 0.67% of 360,000 active;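 active = compounds whose normalised, plate-corrected inhibition of enzyme fluorescence in the single-dose primary screen is 50% or more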
Arrestin-AP2 inh: inhibitors of human beta-arrestin and AP2 interaction; inhibition, % at 10 µM; 0.31% of 340,000 active; AID 504490; FITC-arrestin peptide / GST-AP2 beads, flow cytometry; AP2 beta2 appendage carries R879A mutation;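 active = inhibition above a set limit, near 3 SD of compounds lacking own fluorescence, cut at about 54% in these data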
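system = GST-tagged AP2 beta2-adaptin appendage (R879A) on 4 µm glutathione beads | reagent = FITC-labelled arrestin peptide probe, 50 nM final | schedule = compound with beads 12 min RT, then probe 1 h RT | signal = HyperCyt-sampled flow cytometry, FL1 channel, ex 488/em 535 nm | read-out = percent response from loss of bead-bound FITC fluorescence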
NRP1-CendR mod: alters CendR peptide binding to human NRP-1. AID 602438. O14786. 0.85% of 360,000 active. inhibition, % at 25 µM. FAM-RPARPAR peptide binding to NRP-1, fluorescence polarization;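 active = inhibition or corrected inhibition above about 18%, plus a signal ratio from 0.5 to 1.5, limit read from the data, passing the limit was not always enough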
Target sequence (O14786 whole entry, looked up): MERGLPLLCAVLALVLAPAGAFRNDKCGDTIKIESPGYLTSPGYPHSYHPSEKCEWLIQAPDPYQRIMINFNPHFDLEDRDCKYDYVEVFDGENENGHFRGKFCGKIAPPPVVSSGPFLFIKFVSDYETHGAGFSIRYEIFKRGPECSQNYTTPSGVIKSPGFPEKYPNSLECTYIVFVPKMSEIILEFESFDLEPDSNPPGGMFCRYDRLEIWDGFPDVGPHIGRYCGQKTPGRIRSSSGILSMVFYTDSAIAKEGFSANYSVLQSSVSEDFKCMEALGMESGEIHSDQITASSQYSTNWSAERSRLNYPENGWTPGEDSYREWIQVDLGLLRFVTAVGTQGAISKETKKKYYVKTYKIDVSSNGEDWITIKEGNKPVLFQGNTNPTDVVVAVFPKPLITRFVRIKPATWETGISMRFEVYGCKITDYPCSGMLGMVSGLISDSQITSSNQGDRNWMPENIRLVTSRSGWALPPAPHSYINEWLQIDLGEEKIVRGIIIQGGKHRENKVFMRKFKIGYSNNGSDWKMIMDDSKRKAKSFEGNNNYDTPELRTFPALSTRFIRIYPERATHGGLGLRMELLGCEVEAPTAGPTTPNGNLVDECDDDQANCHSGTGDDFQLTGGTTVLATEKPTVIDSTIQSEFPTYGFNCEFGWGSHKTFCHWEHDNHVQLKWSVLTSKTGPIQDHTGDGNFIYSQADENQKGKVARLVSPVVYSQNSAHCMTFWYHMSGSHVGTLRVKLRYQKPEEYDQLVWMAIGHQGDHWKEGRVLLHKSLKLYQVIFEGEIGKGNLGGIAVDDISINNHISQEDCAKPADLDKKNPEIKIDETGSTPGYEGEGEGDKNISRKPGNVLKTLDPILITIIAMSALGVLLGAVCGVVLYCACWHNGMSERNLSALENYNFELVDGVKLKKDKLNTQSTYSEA
ADAM10 inh: inhibits human ADAM10; AID 720582; inhibition, % at 7 µM; recombinant ADAM10, EDANS/DABCYL FRET peptide cleavage, 3 h; 0.62% of 370,000 active;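 active = inhibition above a per-campaign cutoff equal to the mean of compounds falling between control-based bounds plus 3 SD, cut at about 20% in these data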
ADAM17 inh: inhibits human ADAM17; P78536; recombinant ADAM17, EDANS/DABCYL FRET peptide cleavage; inhibition, % at 6.95 µM; 0.83% of 370,000 active; AID 720648;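 active = inhibition above the mean of compounds lying between control limits plus 3 SD, set per campaign, cut at about 8.5% in these data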
Arr-AP2 CP1: inhibitors of human beta-arrestin and AP2 interaction; shares compounds with Arrestin-AP2 inh; inhibition, % at 10 µM; 2% of 1,300 active; GST-AP2 beads, FITC arrestin peptide binding, flow cytometry; GST-fused beta2-adaptin appendage, R879A mutant;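 active = inhibition above a set limit, roughly 3 SD of non-fluorescent compound noise, cut at about 38% in these data; inactive = inhibition at or below that limit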;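 also: loss of bead fluorescence from 50 nM FITC arrestin peptide bound to appendage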
GST GSH counter: GST-GSH bead binding interference, counter-screen; shares compounds with Arrestin-AP2 inh; GST-fluorescein binding to GSH beads, fluorescence; inhibition, % at 10 µM; 2% of 1,300 active;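 active = inhibition above 50%, about 3 SD of the inhibition seen with non-fluorescent compounds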;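 also: fluorescein maleimide labelled GST captured on 4 micron glutathione beads; higher means more loss of bead fluorescence from quenching or blocked binding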
Numbers stand for hits; i = inactive; nt = no result given. Compounds with a hit are over-represented: about 2.9% of the library has one in this group of screens.

SMILES	CaV13 FRET inh	FAS-TE inh	Arrestin-AP2 inh	NRP1-CendR mod	ADAM10 inh	ADAM17 inh	Arr-AP2 CP1	GST GSH counter
CC(C)(C)S(=O)(=O)/C(C#N)=N/Nc1ccc(Cl)cc1	i	i	57	i	i	i	i	i
O=C(Nc1cccc(S(=O)(=O)N2CCCCC2)c1)c1cc(=O)[nH]c2ccccc12	i	i	i	i	i	i	i	i
COc1cccc(-c2nc(CN3CCN(C(=O)c4ccco4)CC3)c(C)o2)c1OC	i	i	nt	i	i	i	nt	nt
CCOC(=O)C1=C(COC(=O)CCOc2ccc(OCC)cc2)NC(=O)NC1C (stereo not given)	i	i	i	i	i	i	i	i
CC1(C)Cc2c(sc3c2c(=O)n(Cc2ccccc2)c2nncn32)CO1	nt	i	62	i	nt	nt	i	i
COC(=O)c1c(NC(=O)CN2C(=O)NC3(CCc4ccccc4C3)C2=O)sc2c1CCCCC2 (stereo not given)	i	i	106.4	i	i	i	i	i
CCOc1ccc(NC(=O)CN2C(=O)C(C)SC(C)C2=O)cc1 (stereo not given)	i	i	55	25	i	i	i	i
OC(c1ccccc1)(c1ccccc1)C1CCN(CCCOc2cccc(F)c2)CC1	i	nt	nt	nt	i	i	nt	nt
Cc1nc2ccc(NC(=S)NC3CCCCC3)cc2nc1C	i	i	55	i	i	i	i	i
CCN(CC(=O)Nc1ccccc1C(F)(F)F)C(=O)CCSc1ccc(F)cc1	i	i	i	i	i	i	nt	nt
CC(=O)N[C@@H]1[C@@H](O)[C@@H]2OC(c3ccccc3)OC[C@H]2O[C@@H]1N=[N+]=[N-] (stereo not given in full)	i	i	56	i	i	i	i	i
CC(C)Cn1c(N)c(C(=O)COC(=O)c2cccn2C)c(=O)n(C)c1=O	i	i	i	i	i	i	i	i
CCC(C)NC(=O)C1CCC(CNS(=O)(=O)c2cccc3nsnc23)CC1 (stereo not given)	nt	i	54	i	nt	nt	i	i
CC(=O)c1c(C(C)=O)c(C)n(-c2cccc([N+](=O)[O-])c2)c1C	i	i	i	i	i	i	nt	nt
CCN(CC)C(=O)Cn1cc(/C=C(\C#N)C(=O)NC2CC2)c2ccccc21	i	i	61	i	i	i	i	i
Cc1ccc(S(=O)(=O)Nc2cc(Cl)c(O)cc2C)cc1	i	i	58	i	i	i	i	i
CN(C(=O)c1cccc(NC(=O)Cc2ccc(NC(=O)C3CCN(S(=O)(=O)c4cccc([N+](=O)[O-])c4)CC3)cc2)c1)C1CC1	i	i	i	i	i	i	nt	nt
CCOc1ccc(N2CC(C(=O)Nc3ccc(S(=O)(=O)N4CCCCC4)cc3)CC2=O)cc1 (stereo not given)	i	i	i	i	i	i	nt	nt
O=C(Nc1ccccc1)OCCNC(=O)c1cccc(Br)c1	i	i	i	i	i	i	nt	nt
COc1ccccc1NC(=S)N(CCN1CCOCC1)Cc1ccccc1F	i	i	i	i	i	i	nt	nt
CC1CC(C)CN(CCCNC(=O)c2ccc(CS(=O)(=O)Cc3ccccc3F)o2)C1 (stereo not given)	i	i	59	i	i	i	i	i
CCOc1ccc(/C=C/C(=O)NCc2ccccc2)cc1	i	i	i	i	i	i	nt	nt
O=C(CNC(=O)c1ccc(Br)cc1)Nc1ccc2c(c1)CCC2	i	i	54.5	i	i	i	i	i
COc1cc(Cl)c(C)cc1NC(=O)c1ccc(S(C)(=O)=O)cc1	i	i	55	i	i	i	i	i
CC(C)(C)n1nc(C2CC2)c(Br)c1NC(=O)c1ccc(Cl)cc1	i	nt	nt	nt	i	i	nt	nt
SMILES	CaV13 FRET inh	FAS-TE inh	Arrestin-AP2 inh	NRP1-CendR mod	ADAM10 inh	ADAM17 inh	Arr-AP2 CP1	GST GSH counter
O=C(Cc1ccccc1)Nc1nc(-c2cccs2)cs1	i	i	i	i	i	i	nt	nt
CC(C)c1nc2sc3c(NCc4ccco4)ncnc3c2c2c1COC(C)(C)C2	i	i	101	i	i	i	i	i
Cc1noc(C)c1CSc1ncnc2sc(C)c(C)c12	nt	i	105	i	i	i	i	i
CC(=O)Nc1ccc(NC(=O)CSc2nnc(C)n2-c2ccccc2)cc1	i	i	60	i	i	i	i	i
CCOC(=O)C1=C(COC(=O)CC(C)c2ccccc2)NC(=O)NC1C (stereo not given)	i	i	i	i	i	i	i	i
c1ccc(-c2cnnc(SCc3cn4cccnc4n3)n2)cc1	i	i	60	i	i	i	i	i
O=C(CCNC(=O)C1CCN(S(=O)(=O)c2ccccc2)CC1)NCc1ccc(Cl)cc1	i	i	63	i	i	i	i	i
CC1CC(=O)Nc2ccccc2N1S(=O)(=O)c1ccc(Cl)cc1 (stereo not given)	i	i	i	i	i	i	nt	nt
CCCCN(C(=O)CSc1nnnn1C)C1CCS(=O)(=O)C1 (stereo not given)	i	i	i	i	i	i	nt	nt
COc1cccc(C2=NN(C(=O)c3ccccc3)C(O)(C(F)(F)F)C2)c1 (stereo not given)	i	i	i	i	i	i	nt	nt
Cc1cccc(C)c1-n1nnnc1-c1nc2cc3ccccc3cc2[nH]c1=O	i	i	nt	i	i	i	nt	nt
Cc1ccc(NC(=O)c2ncn(CCCNCCCN(C)C)n2)cc1C	i	i	i	i	i	i	nt	nt
O=C(Nc1ccc(F)cc1)OCc1cn(Cc2cc(F)ccc2F)nn1	nt	nt	nt	nt	i	i	nt	nt
Nc1c(C(=O)NC2CC2)sc2nc3c(c(-c4ccco4)c12)CC/C3=C/c1ccco1	nt	i	55	i	nt	nt	i	i
CCCCCCCCN1C(=O)N2Cc3cc(F)ccc3C2CS1(=O)=O (stereo not given)	nt	nt	nt	nt	i	i	nt	nt
Cc1ccc(CN2C(=O)CCC2C(=O)NC(C)C)cc1 (stereo not given)	i	i	i	i	i	i	nt	nt
CCCN1CCS(=O)(=O)N(Cc2cn(Cc3ccccc3)nn2)C(C(=O)OC)C1 (stereo not given)	nt	nt	nt	nt	i	i	nt	nt
COC(=O)[C@]12CCCCC=C1N(CCC1=CCCCC1)C(=O)[C@H](CC(=O)NCc1cccc(C(F)(F)F)c1)C2	i	i	nt	i	i	i	nt	nt
CC(C)OC(=O)CSc1nc(Cc2ccccc2)nc2ccccc12	i	i	71	i	i	i	i	i
CCOC(=O)C1=C(COC(=O)CCOc2ccccc2C)NC(=O)NC1C (stereo not given)	i	i	i	i	i	i	i	i
CN(NC(=O)COc1ccccc1)C1=NS(=O)(=O)c2ccccc21	i	i	61.8	i	i	i	i	i
O=C(COc1ccc([N+](=O)[O-])cc1)N(Cc1ccccc1)Cc1ccccc1	i	i	i	i	i	i	nt	nt

Screens (PubChem BioAssay)
